Reference: ChEMBL document CHEMBL1153817, “New resorcinol-anandamide "hybrids" as potent cannabinoid receptor ligands endowed with antinociceptive activity in vivo” (J Med Chem, 2009)
The source made the active and inactive calls. The rule behind the calls is not given here.

Columns and labels:
COS = assay: Selectivity index, ratio of Ki for human CB2 receptor to Ki for human CB1 receptor expressed in african green monkey COS cells; format: cell-based
Procedure, shortened: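 Ki at COS-expressed human CB1 and CB2 each from [3H]CP-55,940 displacement (0.14 nM for CB1), IC50 converted via Cheng-Prusoff, mean of 3 experiments; index taken as ratio of the two Ki values.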

Cannabinoid receptor 2 [1] = biological target: T1, Cannabinoid receptor 2 (Homo sapiens, UniProt P34972); assay: Binding affinity to human recombinant CB2 receptor expressed in african green monkey COS cells by radioligand binding assay; format: cell-based
Cannabinoid receptor 1 [2] = biological target: T2, Cannabinoid receptor 1 (Homo sapiens, UniProt P21554); assay: Binding affinity to human recombinant CB1 receptor expressed in african green monkey COS cells by radioligand binding assay; format: cell-based
Cannabinoid receptor 2 [3] = biological target: T1, Cannabinoid receptor 2; assay: Displacement of [3H]CP-55940 form human CB2 receptor expressed in HEK cells at 10 uM; format: cell-based; conditions: HEK293
Cannabinoid receptor 1 [4] = biological target: T2, Cannabinoid receptor 1; assay: Displacement of [3H]CP-55940 form human CB1 receptor expressed in HEK cells at 10 uM; format: cell-based; conditions: HEK293
Cannabinoid receptor 1 [5] = biological target: T3, Cannabinoid receptor 1 (Rattus norvegicus, UniProt P20272); assay: Binding affinity to CB1 receptor in rat spleen membrane; format: cell membranes
Cannabinoid receptor 2 [6] = biological target: T4, Cannabinoid receptor 2 (Rattus norvegicus, UniProt Q9QZN9); assay: Binding affinity to CB2 receptor in rat brain membrane; format: cell membranes
T4 sequence (Q9QZN9 whole entry): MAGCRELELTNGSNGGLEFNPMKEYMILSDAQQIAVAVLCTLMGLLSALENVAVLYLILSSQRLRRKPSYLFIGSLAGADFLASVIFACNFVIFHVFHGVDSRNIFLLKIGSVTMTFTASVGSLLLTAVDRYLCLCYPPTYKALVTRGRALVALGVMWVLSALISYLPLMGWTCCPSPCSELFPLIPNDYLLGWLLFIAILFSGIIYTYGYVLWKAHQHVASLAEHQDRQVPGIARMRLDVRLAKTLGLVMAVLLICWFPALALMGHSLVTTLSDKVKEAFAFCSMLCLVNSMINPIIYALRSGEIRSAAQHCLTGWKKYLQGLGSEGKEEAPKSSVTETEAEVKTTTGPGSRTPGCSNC

Cannabinoid receptor 2 [7] = biological target: T4, Cannabinoid receptor 2; assay: Binding affinity to CB2 receptor in rat spleen membrane; format: cell membranes
Cannabinoid receptor 1 [8] = biological target: T3, Cannabinoid receptor 1; assay: Binding affinity to CB1 receptor in rat brain membrane; format: cell membranes
Mus musculus [9] = assay: Antinociceptive activity against formalin-induced paw pain in mouse at 1 mg/kg, ip pretreated 15 mins before formalin challenge assessed after 30 to 45 mins in presence of CB2 receptor-antagonist AM630; format: functional, organism-based; set-up: dose 1 mg/kg
Procedure, shortened: (§1)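 Formalin (1.25% in saline, 30 µL) injected into dorsal hind paw; mice randomised, n = 8-10 per group, one treatment each. Test drug given ip in 10% DMSO/saline 15 min pre-formalin; rimonabant or AM630 (1 mg/kg ip) given 5 min before test drug. Lifting, licking, shaking, flinching timed per 5 min over 60 min; one-way ANOVA with Bonferroni.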

Mus musculus [10] = assay: Antinociceptive activity against formalin-induced paw pain in mouse at 1 mg/kg, ip pretreated 15 mins before formalin challenge assessed after 30 to 45 mins in presence of CB1 receptor-antagonist rimonabant; format: functional, organism-based; set-up: dose 1 mg/kg; procedure, shortened: as §1
Mus musculus [11] = assay: Antinociceptive activity against formalin-induced paw pain in mouse at 1 mg/kg, ip pretreated 15 mins before formalin challenge assessed after 30 to 45 mins; format: functional, organism-based; set-up: dose 1 mg/kg; procedure, shortened: as §1

T1 sequence (P34972 whole entry): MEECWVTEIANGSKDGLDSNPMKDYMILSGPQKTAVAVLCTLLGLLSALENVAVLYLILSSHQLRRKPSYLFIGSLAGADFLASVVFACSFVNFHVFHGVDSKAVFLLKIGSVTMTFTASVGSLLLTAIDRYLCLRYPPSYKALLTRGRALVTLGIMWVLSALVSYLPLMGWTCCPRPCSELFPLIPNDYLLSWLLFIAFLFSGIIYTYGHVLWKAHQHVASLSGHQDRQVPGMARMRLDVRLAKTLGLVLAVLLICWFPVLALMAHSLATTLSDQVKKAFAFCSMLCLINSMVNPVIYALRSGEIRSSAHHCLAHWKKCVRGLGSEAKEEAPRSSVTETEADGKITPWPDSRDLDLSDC
T3 sequence (P20272 whole entry): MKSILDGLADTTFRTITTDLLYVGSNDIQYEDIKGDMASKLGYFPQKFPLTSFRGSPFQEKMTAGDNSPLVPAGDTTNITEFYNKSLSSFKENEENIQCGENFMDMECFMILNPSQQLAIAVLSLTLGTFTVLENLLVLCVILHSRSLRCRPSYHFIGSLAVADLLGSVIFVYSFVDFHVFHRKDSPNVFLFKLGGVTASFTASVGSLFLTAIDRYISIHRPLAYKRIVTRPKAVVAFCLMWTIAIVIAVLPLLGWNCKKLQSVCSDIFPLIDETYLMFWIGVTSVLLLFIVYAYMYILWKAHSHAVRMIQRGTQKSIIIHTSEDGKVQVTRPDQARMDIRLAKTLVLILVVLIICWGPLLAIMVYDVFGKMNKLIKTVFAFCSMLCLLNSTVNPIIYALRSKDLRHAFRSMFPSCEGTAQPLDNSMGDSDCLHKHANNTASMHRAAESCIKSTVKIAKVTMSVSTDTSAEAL
T2 sequence (P21554 whole entry): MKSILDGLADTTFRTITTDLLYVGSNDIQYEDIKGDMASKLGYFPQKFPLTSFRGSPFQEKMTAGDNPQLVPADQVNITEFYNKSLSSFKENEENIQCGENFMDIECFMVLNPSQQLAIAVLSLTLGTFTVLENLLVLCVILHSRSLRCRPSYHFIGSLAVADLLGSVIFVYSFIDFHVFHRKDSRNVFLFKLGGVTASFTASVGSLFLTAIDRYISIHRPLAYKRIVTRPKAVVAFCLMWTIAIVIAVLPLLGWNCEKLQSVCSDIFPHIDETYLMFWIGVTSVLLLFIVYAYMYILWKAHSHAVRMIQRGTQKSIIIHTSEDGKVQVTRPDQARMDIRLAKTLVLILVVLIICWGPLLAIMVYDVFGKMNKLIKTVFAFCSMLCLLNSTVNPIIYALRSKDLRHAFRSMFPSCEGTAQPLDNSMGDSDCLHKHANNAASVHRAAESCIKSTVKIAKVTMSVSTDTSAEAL

SMILES	Ratio Ki (COS) [nM]	Ki (Cannabinoid receptor 2 [1]; read-out: Ki) [nM]	Ki (Cannabinoid receptor 1 [2]; read-out: Ki) [nM]	Activity (Cannabinoid receptor 2 [3]) [%]	Activity (Cannabinoid receptor 1 [4]) [%]	IC50 (Cannabinoid receptor 1 [5]) [nM]	IC50 (Cannabinoid receptor 2 [6]) [nM]	IC50 (Cannabinoid receptor 2 [7]) [nM]	Ki (Cannabinoid receptor 2 [1]; cos)	Ki (Cannabinoid receptor 2 [1]; read-out: pKi (converted)) [nM]	IC50 (Cannabinoid receptor 1 [8]) [nM]	Ki (Cannabinoid receptor 1 [2]; cos)	Ki (Cannabinoid receptor 1 [2]; read-out: pKi (converted)) [nM]	Activity (Mus musculus [9])	Activity (Mus musculus [10])	Activity (Mus musculus [11])
CCCCCCC(C)(C)c1cc(O)cc(OCCCCCCCCCCC(=O)NC2CC2)c1	2700	7.9	21	> 50	> 50	–	–	–	–	–	–	–	–	–	–	–
CCCCCCC(C)(C)c1cc(O)cc(OCCCCCCCCCCCC(=O)NCC2CC2)c1	9000	600	5400	> 50	> 50	–	–	–	–	–	–	–	–	–	–	–
CCCCCCC(C)(C)c1cc(O)cc(OCCCCCCCC(=O)NCC2CC2)c1	2900	34	100	> 50	> 50	–	–	–	–	–	–	–	–	–	–	–
CCCCOc1cc(O)cc(OCCCCCCCCCCC(=O)NCCO)c1	1500	1620	2410	> 50	> 50	–	–	–	–	–	–	–	–	–	–	–
CCCCCc1cc(O)cc(OCCCCCCCCCCC(=O)NC2CC2)c1	400	–	–	–	–	–	–	–	–	–	–	–	–	–	–	–
CC(C)CCOc1cc(O)cc(OCCCCCCCCCCC(=O)NC2CC2)c1	1700	130	220	> 50	> 50	–	–	–	–	–	–	–	–	–	–	–
CC(C)CCOc1cc(O)cc(OCCCCCCCCCCC(=O)NCC2CC2)c1	11500	200	2300	> 50	> 50	–	–	–	–	–	–	–	–	–	–	–
CCCCCCC(C)(C)c1cc(O)cc(OCCCCCCCCCCC(=O)NCc2ccc(O)c(OC)c2)c1	5500	510	2820	> 50	> 50	–	–	–	–	–	–	–	–	–	–	–
CCCCOc1cc(O)cc(OCCCCCCCCCCC(=O)NC2CC2)c1	2300	120	280	> 50	> 50	–	–	–	–	–	–	–	–	–	–	–
O=C(CCCCCCCCCCOc1cc(O)cc(O)c1)NC1CC1	–	–	–	> 50	> 50	> 10000	> 10000	> 10000	Not Active	10000	> 10000	Not Active	10000	–	–	–
CCCCCCC(C)(C)c1cc(O)cc(OCCCCCCCCCCCC(=O)NC2CC2)c1	8500	20	170	> 50	> 50	–	–	–	–	–	–	–	–	–	–	–
CCCCCCC(C)(C)c1cc(O)cc(OCCCCCCCCCCC(=O)NCCO)c1	10300	30	310	> 50	> 50	–	–	–	–	–	–	–	–	–	–	–
O=C(CCCCCCCCCCOc1cc(O)cc(O)c1)NCCO	–	–	–	> 50	> 50	> 10000	> 10000	> 10000	Not Active	10000	> 10000	Not Active	10000	–	–	–
CCCCCCC(C)(C)c1cc(O)cc(OCCCCCCCC(=O)NC2CC2)c1	700	7.9	5.6	> 50	> 50	–	–	–	–	–	–	–	–	inactive	inactive	Active
CCCCCCCOc1cc(O)cc(OCCCCCCCCCCC(=O)NC2CC2)c1	10600	210	2220	> 50	> 50	–	–	–	–	–	–	–	–	–	–	–
CCCCCCC(C)(C)c1cc(O)cc(OCCCCCCCCCCC(=O)NCC2CC2)c1	28600	35	1000	> 50	> 50	–	–	–	–	–	–	–	–	–	–	–
CCCCCCC(C)(C)c1cc(O)cc(OCCCCCCCCCCCC(=O)NCCO)c1	10300	80	820	> 50	> 50	–	–	–	–	–	–	–	–	–	–	–
CC(C)CCOc1cc(O)cc(OCCCCCCCCCCC(=O)NCCO)c1	5100	570	2880	> 50	> 50	–	–	–	–	–	–	–	–	–	–	–
O=C(CCCCCCCCCCOc1cc(O)cc(O)c1)NCC1CC1	–	–	–	> 50	> 50	> 10000	> 10000	> 10000	Not Active	10000	> 10000	Not Active	10000	–	–	–
CCCCCCC(C)(C)c1cc(O)cc(OCCCCCCCCCCC(=O)NCCc2ccc(O)c(O)c2)c1	700	5000	3400	> 50	> 50	–	–	–	–	–	–	–	–	–	–	–
CCCCCCCOc1cc(O)cc(OCCCCCCCCCCC(=O)NCCO)c1	1300	2420	3070	> 50	> 50	–	–	–	–	–	–	–	–	–	–	–
CCCCCCC(C)(C)c1cc(O)cc(OCCCCCCCC(=O)NCCO)c1	400	160	56	> 50	> 50	–	–	–	–	–	–	–	–	–	–	–
